Measurements of several laboratories.
Protocols differ between the studies behind these lines.
PDE8A: High affinity cAMP-specific and IBMX-insensitive 3',5'-cyclic phosphodiesterase 8A (PDE8A, Homo sapiens, UniProt O60658)
KAT2B: Histone acetyltransferase KAT2B (KAT2B, Homo sapiens, UniProt Q92831)
HDAC1: Histone deacetylase 1 (HDAC1, Homo sapiens, UniProt Q13547)
PTPN7: Tyrosine-protein phosphatase non-receptor type 7 (PTPN7, Homo sapiens, UniProt P35236)
ALOX5: Polyunsaturated fatty acid 5-lipoxygenase (ALOX5, Homo sapiens, UniProt P09917)
ABCB1: ATP-dependent translocase ABCB1 (ABCB1, Homo sapiens, UniProt P08183)
murD: UDP-N-acetylmuramoylalanine--D-glutamate ligase (murD, Escherichia coli K-12, UniProt P14900)
BCKDK: Branched-chain alpha-ketoacid dehydrogenase kinase (BCKDK, Homo sapiens, UniProt O14874)
OPRM1: Mu-type opioid receptor (OPRM1, Homo sapiens, UniProt P35372)

The IC50 of `COc1cc(C[C@H]2C(=O)OC[C@@H]2Cc2ccc(OC)c(OC)c2)ccc1O` is reported as over 20 µM (PDE8A; enzyme activity, inhibitor).
`COc1ccc(S(=O)(=O)ON=C2C=C(C)C(=O)C(C)=C2)cc1` gave an IC50 of 34.7 µM (KAT2B; enzyme activity, inhibitor, radiometric).
For `CSCC[C@H](NC(=O)[C@H](Cc1c[nH]c2ccccc12)NC(=O)CNC(=O)[C@H](Cc1ccc(O)cc1)NC(=O)[C@H](C)NC(=O)[C@@H](CCC(=O)O)NC(=O)CN1CCN(CC(=O)O)CCN(CC(=O)O)CCN(CC(=O)O)CC1)C(=O)N[C@@H](CC(=O)O)C(=O)N[C@@H](Cc1cccc2ccccc12)C(N)=O`, the IC50 was 0.00192 µM (Gastrin/cholecystokinin type B receptor (Rattus norvegicus, UniProt P30553); ligand displacement, radioligand).
The IC50 of `CN1CCN(c2ccc(Nc3ncc4cc(C#N)c(=O)n(C5CCCC5)c4n3)cc2)CC1` is reported as 2.17 µM (Serine/threonine-protein kinase PLK2 (PLK2, Homo sapiens, UniProt Q9NYY3); enzyme activity, inhibitor).
For `O=C(NO)c1ccc(NC(=O)C2(c3ccc(F)cc3)CCCC2)c(F)c1`, the IC50 was 0.204 µM (HDAC1; enzyme activity, inhibitor).
The IC50 of `O=C1c2ccccc2-c2cccc3cccc1c23` is reported as 35 µM (PTPN7; enzyme activity, inhibitor, fluorescence).
With `C=CC(=O)Nc1cc(Nc2nccc(Nc3cc(Cl)c(F)cc3C(C)(C)O)n2)c(OC)cc1N1CC[C@@H](N(C)C)C1` the IC50 was 2.9 µM (Tyrosine-protein kinase Yes (YES1, Homo sapiens, UniProt P07947); enzyme activity, inhibitor; with preincubation).
`CN/C(=N/CCSCc1nc[nH]c1C)NC#N` has an IC50 of 3.6 µM (Multidrug and toxin extrusion protein 2 (SLC47A2, Homo sapiens, UniProt Q86VL8); transporter uptake, inhibitor, radiometric; HEK293; 5 min, pH 8.5).
`N[C@@H](CC(=O)N1CCN(C(c2ccc(F)cc2)c2ccc(F)cc2)CC1)C(=O)N1Cc2ccccc2C1` gave an IC50 of 0.128 µM (Dipeptidyl peptidase 8 (Homo sapiens, UniProt Q6V1X1); enzyme activity, inhibitor).
With `CCCCCCCc1ccc(CCc2cccc(O)c2C(=O)O)cc1` the IC50 was over 200 µM (KAT2B; enzyme activity, inhibitor, radiometric).
The IC50 of `C=C(C)[C@@H]1CCC(C)=C[C@H]1c1c(O)cc(CCC)cc1O` is reported as 4.9 µM (ALOX5; enzyme activity, inhibitor).
For `CC1=CC[C@H]2[C@@H]([C@@H]1CC[C@H]1[C@]3(C)CC[C@H](O)C(C)(C)O[C@H]3CC[C@]1(C)O)C(C)(C)CC[C@]2(C)O`, the IC50 was 50 to 100 µM (ABCB1; transporter efflux, inhibitor, fluorescence; KB-V1; 10 min).
With `O=C(O)C(=O)CC(=O)c1cccc(N(Cc2ccccc2)Cc2ccccc2)c1` the IC50 was 87 µM (PTPN7; enzyme activity, inhibitor, absorbance; pH 7).
For `CCCCCc1cc(O)c(C/C=C(\C)CCC=C(C)C)c(O)c1`, the IC50 was 0.7 µM (ALOX5; enzyme activity, inhibitor).
The IC50 of `N#Cc1ccc(COc2ccccc2C=NNS(=O)(=O)c2ccc3ccccc3c2)cc1` is reported as 62 µM (murD; enzyme activity, inhibitor, absorbance).
`O=c1c(O)c(-c2ccc(O)cc2)oc2cc(O)cc(O)c12` gave an IC50 of 7.8 µM (Histone deacetylase 8 (HDAC8, Homo sapiens, UniProt Q9BY41); enzyme activity, inhibitor).
For `O=C(Nc1ccccc1C=NNS(=O)(=O)c1ccc2ccccc2c1)c1ccc([N+](=O)[O-])cc1`, the IC50 was 43 µM (murD; enzyme activity, inhibitor, absorbance).
`CN[C@H]1CC[C@@H](c2ccc(Cl)c(Cl)c2)c2ccccc21` gave an IC50 of 110 µM (PTPN7; enzyme activity, inhibitor, fluorescence).
With `CCCCC1=NC2(CCCC2)C(=O)N1Cc1ccc(-c2ccccc2-c2nnn[nH]2)cc1` the IC50 was 32.9 µM (BCKDK; enzyme activity, inhibitor).
The IC50 of `CCCC[C@H](NC(=O)[C@H](C)c1c(C)[nH]c2ccc(O)cc12)c1ncc(-c2cc3ccccc3nc2OC)[nH]1` is reported as 0.04 µM (HDAC1; enzyme activity, inhibitor).
For `CCCCc1ncc(/C=C(\Cc2cccs2)C(=O)O)n1Cc1ccc(C(=O)O)cc1`, the IC50 was 76.4 µM (BCKDK; enzyme activity, inhibitor).
The IC50 of `CC/C=C\C/C=C\C/C=C\C/C=C\C/C=C\CCCC(=O)O` is reported as 23.9 µM (DNA polymerase subunit gamma-1 (POLG, Homo sapiens, UniProt P54098); enzyme activity, inhibitor).
For `CCCCc1nc(Cl)c(CO)n1Cc1ccc(-c2ccccc2-c2nn[nH]n2)cc1`, the IC50 was 19.8 µM (BCKDK; enzyme activity, inhibitor).
`C=C(C)[C@@H]1CCC(C)=C[C@H]1c1c(O)cc(CCCCC)cc1O` gave an IC50 of 4.3 µM (ALOX5; enzyme activity, inhibitor).
With `Cc1nccc2c1c(=O)n(C)c1cc(OC[C@@H](N)CC(C)C)c(C#N)cc21` the IC50 was over 30 µM (OPRM1; cell-free assay).
`Cc1ccc(-c2cc(-c3ccc(-c4ccc(C(=O)O)cc4)[nH]3)nc3c(C(C)C)cccc23)cc1` gave an IC50 of over 3.3 µM (Retinoic acid receptor beta (RARB, Homo sapiens, UniProt P10826); reporter gene, antagonist).
With `CC[C@H](C)[C@H](NC(C)=O)C(=O)N[C@@H](CCC(=O)O)C(=O)N[C@H](C(=O)N[C@H](C=O)CC(=O)O)[C@@H](C)O` the IC50 was 0.00644 µM (Caspase-5 (CASP5, Homo sapiens, UniProt P51878); enzyme activity, inhibitor).
For `CCOc1nc2cccc(C(=O)O)c2n1Cc1ccc(-c2ccccc2-c2nnn[nH]2)cc1`, the IC50 was 4.28 µM (BCKDK; enzyme activity, inhibitor).
`CCOCc1nc(O)c(-c2nnc(Cc3ccc(Cl)cn3)o2)c(O)c1-c1c(OC)cccc1OC` has an IC50 of over 30 µM (OPRM1; ligand displacement, radioligand).
With `CCn1ncc2c1-c1cnc(N)c(c1)O[C@H](C)c1cc(F)ccc1-c1nn(C)nc1C2` the IC50 was 0.116 µM (Ephrin type-A receptor 6 (EPHA6, Homo sapiens, UniProt Q9UF33); enzyme activity, inhibitor, radiometric).
With `CCCc1nc(C(C)(C)O)c(C(=O)O)n1Cc1ccc(-c2ccccc2-c2nnn[nH]2)cc1` the IC50 was 198 µM (BCKDK; enzyme activity, inhibitor).
`O=[N+]([O-])c1ccc(S(=O)(=O)Oc2ccccc2C=NNS(=O)(=O)c2ccc3ccccc3c2)cc1` has an IC50 of 74 µM (murD; enzyme activity, inhibitor, absorbance).
`CNC(=O)c1cc2c(Oc3ccc(NC(=O)C4(C(=O)Nc5ccc(F)cc5)CC4)cc3)ccnc2cc1OC` gave an IC50 of 0.01 µM (Tyrosine-protein kinase Srms (SRMS, Homo sapiens, UniProt Q9H3Y6); enzyme activity, inhibitor, radiometric).
The IC50 of `CCN(CC)CCNC(=O)c1c(C)[nH]c(/C=C2\C(=O)Nc3ccc(F)cc32)c1C` is reported as 6.7 µM (ABCB1; transporter efflux, inhibitor; LLC-PK1; 1 h).
`O=C1NC(=O)/C(=C/c2ccc(OCCNc3nc4c(cnn4C4CCCC4)c(=O)[nH]3)c(F)c2)S1` has an IC50 of 0.199 µM (PDE8A; enzyme activity, inhibitor).
